Laboratory results reported in ChEMBL document CHEMBL1147111, “In vitro and in vivo activities of synthetic trioxolanes against major human schistosome species” (Antimicrob Agents Chemother, 2007).
The source made the active and inactive calls. No cut-off for these calls is given here.

Key:
Schistosoma mansoni [1] = test: Antischistosomal activity against NMRI mouse juvenile Schistosoma mansoni infection model assessed as number of cured mouse at 200 mg/kg, po after 28 days; assay type: functional, organism-based; design: dose 200 mg/kg
Outline: (§1)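 Juvenile-infection model: mice carrying Liberian-strain S. mansoni got one oral dose at day 21 postinfection, as a suspension in 7% Tween 80/3% ethanol. There were 3–5 per group, plus untreated controls. Necropsy by exsanguination followed 28 days after treatment. Liver and mesenteric-vein worms were collected, sexed and counted. Total and female burden reductions were calculated versus controls, with Kruskal-Wallis testing.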

Schistosoma mansoni [2] = test: Antischistosomal activity against NMRI mouse juvenile Schistosoma mansoni infection model assessed as reduction of female worm burden at 200 mg/kg, po after 28 days; assay type: functional; design: scale not given: the % may be the effect or the level left; outline: as §1
Schistosoma mansoni [3] = test: Antischistosomal activity against NMRI mouse juvenile Schistosoma mansoni infection model assessed as reduction of total worm burden at 200 mg/kg, po after 28 days; assay type: functional; design: scale not given: the % may be the effect or the level left; outline: as §1
Schistosoma mansoni [4] = test: Antischistosomal activity against Syrian golden hamster juvenile Schistosoma mansoni infection model assessed as reduction of total worm burden at 50 mg/kg, po after 28 days; assay type: functional; design: scale not given: the % may be the effect or the level left
Outline: (§2)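 Hamsters infected with Liberian-strain S. mansoni were treated once orally at 21 days (juvenile lines) or 49 days (adult lines) postinfection. Doses were 50, 100 or 200 mg/kg, in 7% Tween 80/3% ethanol suspension. Groups had 3–4 animals, with untreated controls. After 28 days, animals were bled out. Worms from liver and mesenteric veins were sexed and counted, and cures and burden reductions versus controls were recorded (Kruskal-Wallis).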

Schistosoma mansoni [5] = test: Antischistosomal activity against Syrian golden hamster juvenile Schistosoma mansoni infection model assessed as reduction of total worm burden at 200 mg/kg, po after 28 days; assay type: functional; design: scale not given: the % may be the effect or the level left; outline: as §2
Schistosoma mansoni [6] = test: Antischistosomal activity against Syrian golden hamster juvenile Schistosoma mansoni infection model assessed as reduction of female worm burden at 50 mg/kg, po after 28 days; assay type: functional; design: scale not given: the % may be the effect or the level left; outline: as §2
Schistosoma mansoni [7] = test: Antischistosomal activity against Syrian golden hamster juvenile Schistosoma mansoni infection model assessed as number of cured mouse at 100 mg/kg, po after 28 days; assay type: functional, organism-based; design: dose 100 mg/kg; outline: as §2
Schistosoma mansoni [8] = test: Antischistosomal activity against NMRI mouse adult Schistosoma mansoni infection model assessed as reduction of female worm burden at 400 mg/kg, po after 28 days; assay type: functional; design: scale not given: the % may be the effect or the level left
Outline: (§3)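 Mice with a Liberian-strain S. mansoni infection were dosed at 49 days postinfection with a single oral dose of compound suspended in 7% Tween 80/3% ethanol. Groups held 3–5 animals, with untreated controls. At 28 days posttreatment, animals were killed by bleeding. Worms in liver and mesenteric veins were removed, sexed and counted. Reductions were calculated against controls and tested by Kruskal-Wallis.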

Schistosoma mansoni [9] = test: Antischistosomal activity against Syrian golden hamster adult Schistosoma mansoni infection model assessed as reduction of female worm burden at 50 mg/kg, po after 28 days; assay type: functional; design: scale not given: the % may be the effect or the level left; outline: as §2
Schistosoma mansoni [10] = test: Antischistosomal activity against Syrian golden hamster adult Schistosoma mansoni infection model assessed as reduction of total worm burden at 50 mg/kg, po after 28 days; assay type: functional; design: scale not given: the % may be the effect or the level left; outline: as §2
Schistosoma mansoni [11] = test: Antischistosomal activity against Syrian golden hamster adult Schistosoma mansoni infection model assessed as number of cured mouse at 100 mg/kg, po after 28 days; assay type: functional, organism-based; design: dose 100 mg/kg; outline: as §2
Schistosoma mansoni [12] = test: Antischistosomal activity against Syrian golden hamster adult Schistosoma mansoni infection model assessed as reduction of female worm burden at 200 mg/kg, po after 28 days; assay type: functional; design: scale not given: the % may be the effect or the level left; outline: as §2
Schistosoma mansoni [13] = test: Antischistosomal activity against Syrian golden hamster juvenile Schistosoma mansoni infection model assessed as reduction of female worm burden at 200 mg/kg, po after 28 days; assay type: functional; design: scale not given: the % may be the effect or the level left; outline: as §2
Schistosoma mansoni [14] = test: Antischistosomal activity against Syrian golden hamster adult Schistosoma mansoni infection model assessed as reduction of total worm burden at 100 mg/kg, po after 28 days; assay type: functional; design: scale not given: the % may be the effect or the level left; outline: as §2
Schistosoma mansoni [15] = test: Antischistosomal activity against NMRI mouse adult Schistosoma mansoni infection model assessed as reduction of total worm burden at 400 mg/kg, po after 28 days; assay type: functional; design: scale not given: the % may be the effect or the level left; outline: as §3
Schistosoma mansoni [16] = test: Antischistosomal activity against Syrian golden hamster juvenile Schistosoma mansoni infection model assessed as reduction of female worm burden at 100 mg/kg, po after 28 days; assay type: functional; design: scale not given: the % may be the effect or the level left; outline: as §2
Schistosoma mansoni [17] = test: Antischistosomal activity against Syrian golden hamster juvenile Schistosoma mansoni infection model assessed as reduction of total worm burden at 100 mg/kg, po after 28 days; assay type: functional; design: scale not given: the % may be the effect or the level left; outline: as §2
Schistosoma mansoni [18] = test: Antischistosomal activity against Syrian golden hamster adult Schistosoma mansoni infection model assessed as reduction of female worm burden at 100 mg/kg, po after 28 days; assay type: functional; design: scale not given: the % may be the effect or the level left; outline: as §2
Schistosoma mansoni [19] = test: Antischistosomal activity against Syrian golden hamster adult Schistosoma mansoni infection model assessed as number of cured mouse at 50 mg/kg, po after 28 days; assay type: functional, organism-based; design: dose 50 mg/kg; outline: as §2
Schistosoma mansoni [20] = test: Antischistosomal activity against Syrian golden hamster juvenile Schistosoma mansoni infection model assessed as number of cured mouse at 50 mg/kg, po after 28 days; assay type: functional, organism-based; design: dose 50 mg/kg; outline: as §2
Schistosoma mansoni [21] = test: Antischistosomal activity against Syrian golden hamster adult Schistosoma mansoni infection model assessed as number of cured mouse at 200 mg/kg, po after 28 days; assay type: functional, organism-based; design: dose 200 mg/kg; outline: as §2
Schistosoma mansoni [22] = test: Antischistosomal activity against NMRI mouse adult Schistosoma mansoni infection model assessed as number of cured mouse at 400 mg/kg, po after 28 days; assay type: functional, organism-based; design: dose 400 mg/kg; outline: as §3
Schistosoma japonicum [23] = test: Antischistosomal activity against Syrian golden hamster adult Schistosoma japonicum infection model assessed as reduction of female worm burden at 200 mg/kg, po; assay type: functional; design: scale not given: the % may be the effect or the level left
Outline: (§4)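 Hamsters received 100 S. japonicum (Anhui strain) cercariae through shaved abdominal skin. At 35 days postinfection, they were given a single 200 mg/kg oral dose in Tween 80/ethanol suspension, with untreated controls. Animals were killed by bleeding, and worms were recovered by perfusion of hepatic and portomesenteric veins. Worms were sexed and counted, and reductions were computed against controls (Kruskal-Wallis).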

Schistosoma mansoni [24] = test: Tegumental alteration in Schistosoma mansoni at 20 ug/ml after 72 hrs; assay type: functional, organism-based
Outline: (§5)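 Adult S. mansoni (Liberian strain, 49-day-old) were held two males and two females per well, in duplicate, in Hanks' balanced salt solution with 20% calf serum, 300 IU/ml penicillin and 300 μg/ml streptomycin. Drug was given at 20 μg/ml final from a 1 mg/ml stock in 60% DMSO; solvent control was 1.2% DMSO. Incubation was at 37°C in 5% CO2. Worms were scored under a dissecting microscope at 24, 48 and 72 h for death, motor activity and tegument.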

Schistosoma japonicum [25] = test: Antischistosomal activity against New Zealand rabbit adult Schistosoma japonicum infection model assessed as reduction of female worm burden at 15 mg/kg, po; assay type: functional; design: scale not given: the % may be the effect or the level left
Outline: (§6)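 Rabbits were infected percutaneously with 200 S. japonicum (Anhui strain) cercariae via shaved abdominal skin. A single 15 mg/kg oral dose in Tween 80/ethanol suspension was given 35 days postinfection, with untreated controls. After sacrifice by blood letting, worms were perfused from hepatic and portomesenteric veins, sexed and counted. Cures and burden reductions were determined versus controls (Kruskal-Wallis).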

Schistosoma mansoni [26] = test: Tegumental alteration in Schistosoma mansoni at 20 ug/ml after 24 hrs; assay type: functional, organism-based; outline: as §5
Schistosoma mansoni [27] = test: Reduction of motor activity of Schistosoma mansoni at 20 ug/ml after 48 hrs; assay type: functional, organism-based; outline: as §5
Schistosoma mansoni [28] = test: Reduction of motor activity of Schistosoma mansoni at 20 ug/ml after 72 hrs; assay type: functional, organism-based; outline: as §5
Schistosoma japonicum [29] = test: Antischistosomal activity against New Zealand rabbit adult Schistosoma japonicum infection model assessed as reduction of total worm burden at 15 mg/kg, po; assay type: functional; design: scale not given: the % may be the effect or the level left; outline: as §6
Schistosoma mansoni [30] = test: Reduction of motor activity of Schistosoma mansoni at 20 ug/ml after 24 hrs; assay type: functional, organism-based; outline: as §5
Schistosoma japonicum [31] = test: Antischistosomal activity against Syrian golden hamster adult Schistosoma japonicum infection model assessed as reduction of total worm burden at 200 mg/kg, po; assay type: functional; design: scale not given: the % may be the effect or the level left; outline: as §4
Schistosoma mansoni [32] = test: Antischistosomal activity against Schistosoma mansoni assessed as worm death at 20 ug/ml after 72 hrs; assay type: functional, organism-based; outline: as §5
Schistosoma mansoni [33] = test: Tegumental alteration in Schistosoma mansoni at 20 ug/ml after 48 hrs; assay type: functional, organism-based; outline: as §5
Schistosoma mansoni [34] = test: Antischistosomal activity against Syrian golden hamster juvenile Schistosoma mansoni infection model assessed as number of cured mouse at 200 mg/kg, po after 28 days; assay type: functional, organism-based; design: dose 200 mg/kg; outline: as §2
Schistosoma japonicum [35] = test: Antischistosomal activity against New Zealand rabbit adult Schistosoma japonicum infection model assessed as number of […] mg/kg, po; assay type: functional, organism-based; design: dose 15 mg/kg; outline: as §6
Schistosoma mansoni [36] = test: Antischistosomal activity against Schistosoma mansoni assessed as worm death at 20 ug/ml after 24 hrs; assay type: functional, organism-based; outline: as §5
Schistosoma mansoni [37] = test: Antischistosomal activity against Syrian golden hamster adult Schistosoma mansoni infection model assessed as reduction of total worm burden at 200 mg/kg, po after 28 days; assay type: functional; design: scale not given: the % may be the effect or the level left; outline: as §2
Schistosoma mansoni [38] = test: Antischistosomal activity against Schistosoma mansoni assessed as worm death at 20 ug/ml after 48 hrs; assay type: functional, organism-based; outline: as §5

| SMILES | Activity (Schistosoma mansoni [1]) | Activity (Schistosoma mansoni [2]) [%] | Activity (Schistosoma mansoni [3]) [%] | Activity (Schistosoma mansoni [4]) [%] | Activity (Schistosoma mansoni [5]) [%] | Activity (Schistosoma mansoni [6]) [%] | Activity (Schistosoma mansoni [7]) | Activity (Schistosoma mansoni [8]) [%] | Activity (Schistosoma mansoni [9]) [%] | Activity (Schistosoma mansoni [10]) [%] | Activity (Schistosoma mansoni [11]) | Activity (Schistosoma mansoni [12]) [%] | Activity (Schistosoma mansoni [13]) [%] | Activity (Schistosoma mansoni [14]) [%] | Activity (Schistosoma mansoni [15]) [%] | Activity (Schistosoma mansoni [16]) [%] | Activity (Schistosoma mansoni [17]) [%] | Activity (Schistosoma mansoni [18]) [%] | Activity (Schistosoma mansoni [19]) | Activity (Schistosoma mansoni [20]) | also measured |
| --- | --- | --- | --- | --- | --- | --- | --- | --- | --- | --- | --- | --- | --- | --- | --- | --- | --- | --- | --- | --- | --- |
| C1CCC2(CC1)OOC1(CCCCC1)O2 | inactive | 26.4 | 22.9 | – | – | – | – | – | – | – | – | – | – | – | – | – | – | – | – | – | – |
| C1CCC2(CC1)COC1(CCCCC1)OO2 | inactive | 0 | 0 | – | – | – | – | – | – | – | – | – | – | – | – | – | – | – | – | – | – |
| Oc1ccc([C@H]2CC[C@]3(CC2)OO[C@]2(O3)C3CC4CC(C3)CC2C4)cc1 | inactive | 96.2 | 95.4 | 82.7 | 86.5 | 78.7 | inactive | 64.9 | 36.7 | 46.6 | inactive | 69.7 | 86.4 | 52.4 | 52.2 | 80.5 | 84 | 41.2 | inactive | inactive | Activity (Schistosoma mansoni [21]): inactive; Activity (Schistosoma mansoni [22]): inactive |
| O=C(O)C[C@H]1CC[C@]2(CC1)OO[C@]1(O2)C2CC3CC(C2)CC1C3 | inactive | 87.3 | 82 | 73.4 | 80.2 | 67 | inactive | 0 | 38.9 | 46.1 | inactive | 93.2 | 75.1 | 69.2 | 0 | 78.3 | 83 | 79.6 | inactive | inactive | Activity (Schistosoma japonicum [23]): 100%; Activity (Schistosoma mansoni [24]): inactive; Activity (Schistosoma japonicum [25]): 42.3%; Activity (Schistosoma mansoni [26]): inactive; Activity (Schistosoma mansoni [27]): inactive; Activity (Schistosoma mansoni [28]): inactive; Activity (Schistosoma japonicum [29]): 40.7%; Activity (Schistosoma mansoni [30]): inactive; Activity (Schistosoma japonicum [31]): 94.2%; Activity (Schistosoma mansoni [32]): inactive; Activity (Schistosoma mansoni [33]): inactive; Activity (Schistosoma mansoni [34]): inactive; Activity (Schistosoma japonicum [35]): inactive; Activity (Schistosoma mansoni [36]): inactive; Activity (Schistosoma mansoni [37]): 85%; Activity (Schistosoma mansoni [21]): inactive; Activity (Schistosoma mansoni [38]): inactive; Activity (Schistosoma mansoni [22]): inactive |
